Results: ChEMBL document CHEMBL1122206, “Use of adenine nucleotide derivatives to assess the potential of exo-active-site-directed reagents as species- or isozyme-specific enzyme inactivators. 5. Interactions of adenosine 5'-triphosphate derivatives with rat pyruvate kinases, Escherichia coli thymidine kinase, and yeast and rat …” (1982)

Assays:
[1] = target: T1, Hexokinase-1 (Rattus norvegicus) (UniProt P05708); experiment: Substrate activity for rat hexokinase I as 1:1 Mg complex at 5.0 mM
T1 sequence (whole entry): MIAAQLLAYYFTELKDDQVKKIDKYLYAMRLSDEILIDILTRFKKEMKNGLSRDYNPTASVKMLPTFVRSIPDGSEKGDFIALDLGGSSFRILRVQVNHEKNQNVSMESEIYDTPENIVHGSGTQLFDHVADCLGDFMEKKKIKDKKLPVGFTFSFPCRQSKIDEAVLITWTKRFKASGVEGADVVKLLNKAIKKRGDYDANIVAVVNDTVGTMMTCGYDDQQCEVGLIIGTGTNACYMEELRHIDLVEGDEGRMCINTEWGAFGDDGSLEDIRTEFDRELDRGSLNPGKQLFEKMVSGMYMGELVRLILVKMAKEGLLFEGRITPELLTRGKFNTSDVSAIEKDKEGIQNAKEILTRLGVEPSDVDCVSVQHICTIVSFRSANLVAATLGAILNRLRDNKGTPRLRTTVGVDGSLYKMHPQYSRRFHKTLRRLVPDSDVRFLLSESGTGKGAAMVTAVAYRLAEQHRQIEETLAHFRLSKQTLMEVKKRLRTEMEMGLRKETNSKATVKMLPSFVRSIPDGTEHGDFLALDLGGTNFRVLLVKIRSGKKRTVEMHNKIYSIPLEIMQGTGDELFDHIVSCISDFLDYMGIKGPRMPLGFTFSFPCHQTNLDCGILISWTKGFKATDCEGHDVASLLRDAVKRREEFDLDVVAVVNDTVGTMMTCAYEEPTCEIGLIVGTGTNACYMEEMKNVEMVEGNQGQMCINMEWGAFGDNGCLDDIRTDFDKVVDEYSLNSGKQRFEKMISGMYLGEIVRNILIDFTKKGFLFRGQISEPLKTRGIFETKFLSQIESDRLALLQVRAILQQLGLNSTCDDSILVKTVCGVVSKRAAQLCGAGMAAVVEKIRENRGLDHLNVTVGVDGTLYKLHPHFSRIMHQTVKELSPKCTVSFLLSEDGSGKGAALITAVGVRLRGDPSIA
In short: (§1)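 Hexokinase activity read at 22 °C as A340 change, coupled to glucose-6-phosphate dehydrogenase, in 0.05 M Tris-HCl pH 7.6 with 6.6 mM MgCl2, 10 mM α-D-glucose and 0.93 mM NADP. Donor was 5.0 mM MgATP derivative (1:1 Mg complex) in place of ATP. Yeast HK was isoelectric-focused. Rat HK I and III came from electrofocused liver extract, HK II from dialysed muscle extract.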

[2] = target: Thymidine kinase (Escherichia coli) (UniProt P23331); experiment: Compound was tested for the lose of thymidine kinase activity after 6 hr, at 0 degrees celsius, with 10 mM ATP derivative. values were expressed in percent
Sequence of Thymidine kinase (Escherichia coli) (P23331 whole entry, looked up): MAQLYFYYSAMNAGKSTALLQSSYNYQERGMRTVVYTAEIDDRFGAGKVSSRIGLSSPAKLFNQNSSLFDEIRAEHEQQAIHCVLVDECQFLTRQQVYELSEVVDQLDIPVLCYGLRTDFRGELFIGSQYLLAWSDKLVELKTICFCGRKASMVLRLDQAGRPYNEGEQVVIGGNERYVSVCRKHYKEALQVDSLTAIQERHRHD

[3] = target: T1, Hexokinase-1 (Rattus norvegicus); experiment: Time dependent inhibition of Hexokinase type I activity after 6 h, at 22 degrees celsius, at 5 mM compound
[4] = target: Thymidine kinase (Escherichia coli) (UniProt P23331); experiment: Compound was tested for the initial inhibition of thymidine kinase by 1.4 mM compound in the presence of 5.7 mM ATP in Escherichia coli
Saccharomyces cerevisiae [5] = experiment: Substrate activity against yeast hexokinase as 1:1 Mg complexes at 5.0 mM; in short: as §1
[6] = (§2) Extent of inactivation caused by the compound was reported.; type: functional
[7] = target: T2, Hexokinase-3 (Rattus norvegicus) (UniProt P27926); experiment: Substrate activity for rat hexokinase III as 1:1 Mg complex at 5.0 mM; in short: as §1
T2 sequence (whole entry): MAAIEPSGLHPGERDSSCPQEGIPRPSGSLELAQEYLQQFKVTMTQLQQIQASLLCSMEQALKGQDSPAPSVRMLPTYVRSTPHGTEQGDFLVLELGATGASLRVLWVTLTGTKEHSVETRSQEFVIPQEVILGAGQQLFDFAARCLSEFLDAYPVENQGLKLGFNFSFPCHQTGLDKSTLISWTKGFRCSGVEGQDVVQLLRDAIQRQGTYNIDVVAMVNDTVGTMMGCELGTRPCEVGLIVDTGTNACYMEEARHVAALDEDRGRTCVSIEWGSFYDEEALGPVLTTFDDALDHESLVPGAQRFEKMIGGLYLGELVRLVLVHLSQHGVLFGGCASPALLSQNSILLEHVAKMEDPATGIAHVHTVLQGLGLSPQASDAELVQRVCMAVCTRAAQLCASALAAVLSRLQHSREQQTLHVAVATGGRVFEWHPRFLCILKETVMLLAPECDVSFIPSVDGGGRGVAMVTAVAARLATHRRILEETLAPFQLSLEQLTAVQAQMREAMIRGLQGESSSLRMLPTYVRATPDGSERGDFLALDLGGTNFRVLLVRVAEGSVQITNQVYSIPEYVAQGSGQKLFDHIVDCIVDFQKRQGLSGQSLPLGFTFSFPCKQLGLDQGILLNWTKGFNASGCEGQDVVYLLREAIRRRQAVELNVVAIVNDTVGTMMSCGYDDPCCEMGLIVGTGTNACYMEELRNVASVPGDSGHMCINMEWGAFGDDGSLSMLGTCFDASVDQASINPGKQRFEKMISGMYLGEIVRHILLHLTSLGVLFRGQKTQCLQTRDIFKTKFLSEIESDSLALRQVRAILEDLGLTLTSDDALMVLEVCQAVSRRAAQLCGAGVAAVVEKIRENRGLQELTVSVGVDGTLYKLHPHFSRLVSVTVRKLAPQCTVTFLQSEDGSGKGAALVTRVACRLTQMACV

Rattus norvegicus = species: Rattus norvegicus; experiment: Compound was tested for the affinity to Rat pyruvate kinase relative to the normal substrate. Affinity is expressed as KM (ATP or ADP)/ Ki of inhibitor.; type: functional
[8] = target: T3, Hexokinase-2 (Rattus norvegicus) (UniProt P27881); experiment: Time dependent inhibition of hexokinase 2 activity after 6 h, at 5 mM compound
T3 sequence (whole entry): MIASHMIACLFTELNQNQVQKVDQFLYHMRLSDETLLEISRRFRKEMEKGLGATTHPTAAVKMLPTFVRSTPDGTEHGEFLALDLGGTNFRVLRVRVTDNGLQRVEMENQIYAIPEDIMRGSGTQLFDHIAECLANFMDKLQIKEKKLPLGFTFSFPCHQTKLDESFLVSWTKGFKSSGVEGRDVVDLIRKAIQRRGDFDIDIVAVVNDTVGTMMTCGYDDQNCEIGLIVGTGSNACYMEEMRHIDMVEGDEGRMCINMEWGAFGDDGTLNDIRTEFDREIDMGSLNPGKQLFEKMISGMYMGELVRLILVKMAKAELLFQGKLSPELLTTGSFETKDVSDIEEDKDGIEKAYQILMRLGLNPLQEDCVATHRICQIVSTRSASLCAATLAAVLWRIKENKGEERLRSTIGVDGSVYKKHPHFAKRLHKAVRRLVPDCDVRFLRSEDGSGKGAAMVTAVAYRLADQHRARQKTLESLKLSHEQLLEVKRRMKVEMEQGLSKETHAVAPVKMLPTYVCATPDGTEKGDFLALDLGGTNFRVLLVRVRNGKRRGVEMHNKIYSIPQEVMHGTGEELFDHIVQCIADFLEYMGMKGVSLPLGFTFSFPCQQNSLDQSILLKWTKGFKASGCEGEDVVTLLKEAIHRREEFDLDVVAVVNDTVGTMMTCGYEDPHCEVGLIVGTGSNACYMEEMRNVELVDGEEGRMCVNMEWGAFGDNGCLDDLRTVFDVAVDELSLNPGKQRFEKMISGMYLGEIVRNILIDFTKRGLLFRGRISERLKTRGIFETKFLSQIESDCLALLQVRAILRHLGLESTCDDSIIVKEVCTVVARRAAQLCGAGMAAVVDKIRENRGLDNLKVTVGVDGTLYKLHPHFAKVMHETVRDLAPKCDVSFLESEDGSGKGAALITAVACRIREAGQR

[9] = target: T3, Hexokinase-2 (Rattus norvegicus); experiment: Substrate activity against Rat hexokinase II as 1:1 Mg complex at 5.0 mM; in short: as §1
Saccharomyces cerevisiae [10] = experiment: Time dependent inhibition of hexokinase activity after 6 hr, at 22 degrees celsius, with 5 mM ATP derivative in yeast.
[11] = target: T2, Hexokinase-3 (Rattus norvegicus); experiment: Time dependent inhibition of Hexokinase type III activity after 6 h, at 22 degrees celsius, at 5 mM
[12] = Compound was tested for the affinity relative to the normal substrate. Affinity is expressed as KM (ATP or ADP)/ Ki of inhibitor.
[13] = as §2
[14] = Tested for the velocity of 2.8 mM compound relative to that of 2.8 mM MgATP in the assay
In short: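 E. coli TK substrate test. 0.5 h after adding inhibitor, the mixture was diluted to 2.8 mM derivative in thymidine assay medium without ATP and with 1.42 mM MnCl2. Incubated 15 min at 37 °C, in the linear range. [14C]TMP formed was compared with that from 2.8 mM ATP under the same conditions.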

SMILES	Relative velocity [1]	inhibition [2] [%]	inhibition [3] [%]	inhibition [4] [%]	Relative velocity (Saccharomyces cerevisiae [5])	Inactivation [6] [%]	Relative velocity [7]	Relative affinity (Rattus norvegicus)	inhibition [8] [%]	Relative velocity [9]	inhibition (Saccharomyces cerevisiae [10]) [%]	inhibition [11] [%]	Relative affinity [12]	Relative inactivation [13]	Velocity [14] [%]
O=C(CI)NCCCCCCCCNc1ncnc2c1ncn2[C@@H]1O[C@H](COP(=O)(O)OP(=O)(O)OP(=O)(O)O)[C@@H](O)[C@H]1O	1.79	0	35	19	1.82	> 90	2.81	0.011	41	1.26	30	47	–	–	–
CN(CCCCN(C)c1ncnc2c1ncn2[C@@H]1O[C@H](COP(=O)(O)OP(=O)(O)OP(=O)(O)O)[C@@H](O)[C@H]1O)C(=O)CCCCCNC(=O)CI	–	53	0	11	–	–	–	–	0	–	–	0	0.56	> 80	> 13
